Bioassay records (PubChem)
T cell modulator = T cell immune modulators affecting CD8 T cell-vesicle binding; 2C CD8+ T cell-vesicle binding, flow cytometry; hits give low values; response (vesicle binding), % at 7 µM; hit rate 0.068% among 330,000;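 active = response, share of CD8 T cells binding vesicles, and their 90th percentile fluorescence all below set limits, cut at about 80% in these data, passing the limit was not always enough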;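 note: values below 100% mean blocked vesicle binding to the CD8+ T cells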
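Assay system: 2C TCR transgenic mouse naive CD8+ T cells, MACS-purified | Read-out: CD8+ gate FL2 mean fluorescence as % of same-row positive control | Signal: High-throughput flow cytometry with anti-B7-1 and anti-CD8 staining | Timing: Binding step 1.5 h, 37 °C, antibody labelling 20 min, ice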
VLA-4 inh = inhibition in a human VLA-4 binding assay; P13612; VLA-4 expressing cells, ligand binding flow cytometry; inhibition, % (about 7 µM as worked out from the volumes in the protocol); hit rate 0.2% among 330,000; AID 2557; in the data active = inhibition above about 50%
Target sequence (P13612 whole entry, looked up): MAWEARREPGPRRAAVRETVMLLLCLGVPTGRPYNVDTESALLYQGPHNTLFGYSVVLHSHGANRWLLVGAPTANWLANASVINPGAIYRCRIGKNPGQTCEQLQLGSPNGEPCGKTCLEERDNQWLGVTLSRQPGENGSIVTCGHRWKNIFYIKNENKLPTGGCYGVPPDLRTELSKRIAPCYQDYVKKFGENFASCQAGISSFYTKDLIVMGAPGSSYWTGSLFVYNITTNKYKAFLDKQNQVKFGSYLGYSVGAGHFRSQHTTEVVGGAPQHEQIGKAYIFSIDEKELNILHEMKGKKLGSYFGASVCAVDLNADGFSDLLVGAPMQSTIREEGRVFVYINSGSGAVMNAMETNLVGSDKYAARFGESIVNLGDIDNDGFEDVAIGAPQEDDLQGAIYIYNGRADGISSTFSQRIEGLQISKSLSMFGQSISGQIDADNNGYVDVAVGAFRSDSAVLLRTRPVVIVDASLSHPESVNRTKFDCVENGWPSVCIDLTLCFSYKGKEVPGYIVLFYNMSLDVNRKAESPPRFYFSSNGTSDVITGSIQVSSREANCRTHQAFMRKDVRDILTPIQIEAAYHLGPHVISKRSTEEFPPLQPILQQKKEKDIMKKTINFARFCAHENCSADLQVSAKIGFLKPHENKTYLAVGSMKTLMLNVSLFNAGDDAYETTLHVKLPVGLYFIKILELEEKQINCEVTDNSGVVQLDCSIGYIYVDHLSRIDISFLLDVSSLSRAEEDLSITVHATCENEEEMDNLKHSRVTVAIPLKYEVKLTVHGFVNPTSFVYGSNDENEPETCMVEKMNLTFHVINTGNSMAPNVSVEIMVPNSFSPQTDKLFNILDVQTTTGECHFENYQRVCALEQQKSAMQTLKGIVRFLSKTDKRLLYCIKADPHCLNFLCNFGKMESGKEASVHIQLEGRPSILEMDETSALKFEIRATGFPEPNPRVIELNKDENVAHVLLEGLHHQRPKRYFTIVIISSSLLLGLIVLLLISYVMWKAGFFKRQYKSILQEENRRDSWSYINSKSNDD
CHT allo act = human CHT allosteric activation; Q9GZV3; B-score at 10 µM; CHT-expressing cells, membrane potential dye, choline EC20; hits give high values; LV-AA mutant CHT in HEK293 cells; hit rate 0.49% among 310,000; AID 488977;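 active = initial fluorescence not abnormally high and integrated response B-score, plate-corrected, over 3 SD above library mean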
CHT block = inhibits the human high affinity choline transporter. CHT-expressing cells, membrane potential dye, choline response; hits give low values. Q9GZV3. B-score at 10 µM. hit rate 0.86% among 310,000. AID 488975;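 active = B-score over 3 SD under the library average, and starting fluorescence ratio not unusually high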;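 note: choline stimulus applied at its EC90 after an EC20 pre-addition; B-score computed on integrated fluorescence ratio after choline addition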
CHT act confirm = human CHT activation, confirmatory screen | CHT-expressing cells, membrane potential dye fluorescence (FDSS); % of choline EC20–EC90 response window; HEK293 expressing CHT LV-AA mutant; choline added at its EC20 | shares compounds with CHT allo act | hit rate 91% among 2,500 | activation, % at 10 µM;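 active = primary screen active, with duplicate mean activation above negative control mean plus 3 SD, cut at about 11% in these data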
HEK293 MP dye = activity in parental HEK293 cells lacking CHT; shares compounds with CHT allo act; membrane potential dye fluorescence (FDSS); measured after EC20 choline addition; ratio readout change at 10 µM, hits read low; hit rate 62% among 2,500;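 active = duplicate-averaged ratio beyond 3 SD from buffer wells, up or down, though filed actives are nearly all decreases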
Numbers stand for hits; - = inactive; . = no result shown. In the library only some 1.5% were active in any assay of this set; here they are far more common.

SMILES | T cell modulator | VLA-4 inh | CHT allo act | CHT block | CHT act confirm | HEK293 MP dye
C[n+]1c2n(c3ccccc31)N=C(c1ccc(-c3ccccc3)cc1)CS2 | - | - | 7.9 | - | 40 | -35
CCN1CCN(c2nc(-c3cccs3)nc3ccccc23)CC1 | - | - | 7.1 | - | 43 | -40
Cc1ccc2c(c1)c1c(n2CC(O)CNC(CO)(CO)CO)CCCC1 (centres undefined) | - | - | - | - | . | .
Fc1ccccc1CNc1ccc(Cl)cc1 | - | - | - | - | . | .
Cn1c(=O)c([N+](=O)[O-])c(NCc2ccc3c(c2)OCO3)c2ccccc21 | - | - | - | - | . | .
Cc1cccc(-c2cc3nc(C)cc(NCCCn4ccnc4)n3n2)c1 | - | - | 9.6 | - | 51 | -59
C[n+]1c2n(c3ccccc31)N=C(c1ccccc1)CS2 | - | - | 7.1 | - | 58 | -55
CCCCCNc1nc(NCCCO)c(C#N)c2c1CN(C)CC2 | - | - | - | - | 32 | -29
O=C(c1cccc(NC2=NC3CS(=O)(=O)CC3S2)c1)N1CCN(c2ccc(F)cc2)CC1 (centres undefined) | - | - | - | - | . | .
O=C(CSc1ccc2nnc(-c3cccnc3)n2n1)N1CCOCC1 | - | - | 7.1 | - | 30 | -26
CC(C)Cn1c(/C=C/c2ccccc2)nc2ccccc21 | - | - | - | - | 23 | -
CCCCCCCCCC[N+](C)(C)CC/C=C1/c2ccccc2Sc2ccc(Cl)cc21 | - | - | 8.2 | - | - | -47
Cc1cc(NC(=O)CSc2ccc3nnc(-c4cccs4)n3n2)no1 | - | - | 9.9 | - | 22 | -33
COc1ccc(CCNC(=O)c2ccc([N+](=O)[O-])cc2)cc1 | - | - | - | - | . | .
CCOC(=O)c1cnc2ccc(OCC)cc2c1N1CCN(c2ccccc2OC)CC1 | - | - | - | - | . | .
Cc1ccccc1-n1nc(CSc2nc3ccccc3[nH]2)c(-c2ccccc2)c1N | - | - | - | - | 35 | -
c1ccc(CN2CCN(c3nc(NCc4ccco4)c4ccccc4n3)CC2)cc1 | - | - | 6.4 | - | 26 | -53
O=C(Cn1cnc2c(nnn2Cc2ccc(F)cc2)c1=O)Nc1ccc2c(c1)OCCO2 | - | - | - | - | . | .
Cc1ccc2ccc3ccc(C)nc3c2n1 | - | - | 11 | - | 67 | -75
CCc1cccc(NC(=O)c2cccc(S(=O)(=O)N3CCN(C)CC3)c2)c1 | - | - | - | - | . | .
COC(=O)c1ccc(CC(=O)c2nc3ccccc3s2)cc1 | - | - | - | - | . | .
O=C(Nc1cccc(Cl)c1N1CCOCC1)c1cc([N+](=O)[O-])ccc1N1CCOCC1 | - | - | - | - | 13 | -
N#CC(C#N)=c1ccc2c(c1)NC1(CCCCC1)N=2 | - | - | 6.4 | - | 51 | -64
C[C@H]1C(=O)N(C)CCN1Cc1cn(C)nc1-c1ccc(Oc2ccccc2)cc1 | - | - | - | - | . | .
O=C(c1ccc(S(=O)(=O)N2CCCCC2)cc1)N(c1ccccn1)C1CCCCC1 | - | - | - | - | . | .
SMILES | T cell modulator | VLA-4 inh | CHT allo act | CHT block | CHT act confirm | HEK293 MP dye
Cc1cc(OCC(=O)NCCCn2ccnc2)c2c(C)cc(=O)oc2c1 | - | - | 7.1 | - | 65 | -56
C[n+]1ccc(C(=O)NCCC[N+](C)(C)C)cc1/C=N/O | - | - | 7.3 | - | 44 | -31
Cc1cc(N2CCOCC2)c2c(N)c(C)cc(C)c2n1 | - | - | 12 | - | 58 | -78
CCN1C(=O)N[C@@H](c2ccccc2)[C@@H](C(=O)OC)[C@H]1C | - | - | - | - | . | .
Cc1sc(NC(=O)CSc2nnnn2C(C)C)c(C#N)c1C | - | - | - | - | . | .
Cc1ccc(C(=O)c2c3ccc([N+](=O)[O-])cc3[n+]([O-])n2CCCN)cc1 | - | - | 6.5 | - | 34 | -40
CCC1CCCCN1C(=O)c1c[nH]c2ccc(S(=O)(=O)N(C)c3ccc(Cl)cc3)cc2c1=O (centres undefined) | - | - | - | - | 30 | -
COc1ccc(C2C(C(=O)O)CCC(=O)N2c2ccc(C)cc2)cc1OC (centres undefined) | - | - | - | - | . | .
COc1cccc(CN2CCNC(=O)C2CC(=O)NCCn2nc(C)cc2C)c1OC (centres undefined) | - | - | - | - | . | .
O=C(COC(=O)c1cc([N+](=O)[O-])ccc1N1CCOCC1)NCc1ccc(F)cc1 | - | - | - | - | 56 | -
c1cncc(Nc2nc(-c3cccnc3)cs2)c1 | - | - | 6.9 | - | 43 | -45
Cc1ccn2c(NC(=O)c3ccccc3)c(-c3ccccc3)nc2c1 | - | - | - | - | 30 | -48
Cc1nc(C)c(-c2csc(Nc3cccnc3)n2)s1 | - | - | - | - | 35 | -34
Cc1cc(C)c(C)c(S(=O)(=O)Nc2ccccc2N2CCOCC2)c1C | - | - | . | . | . | .
CC(C)c1ccc(NC(=O)c2cc([N+](=O)[O-])ccc2N2CCOCC2)cc1 | - | - | - | - | 29 | -
CCCCNC(=O)COCc1cc(-c2ccc3c(c2)OCO3)on1 | - | - | 10 | - | 29 | -
c1ccc(C[n+]2ccc3ccccc3c2)cc1 | - | - | 6.3 | - | 43 | -48
CC1CCCC(NC(=O)c2cccc(S(=O)(=O)N3CCCCC3)c2)C1C (centres undefined) | - | - | - | - | . | .
N#C/C(=C(/O)CN1CCCC1)c1nc(-c2ccccc2)cs1 | - | - | - | - | . | .
O=C(NNc1ccc(Cl)cc1)C1CCC1 | - | - | - | - | 14 | -
Cn1c(=O)n(CCOc2ccc(Cl)cc2Cl)c2ccccc21 | - | - | - | - | . | .
CCCCc1nc(SCC(=O)N2CCOCC2)c2c(=O)n(C)c(=O)n(C)c2n1 | - | - | - | - | . | .
COc1ccccc1N(C(=O)Cn1nnc(-c2ccc(C)o2)n1)C(C(=O)NC1CCCC1)c1ccncc1 (centres undefined) | - | - | - | - | . | .
Nc1nonc1C(=O)NCCNCc1ccccc1OCc1ccccc1F | - | - | 6.3 | - | 16 | -
CN(C)CCCOC(=O)COc1ccc(Br)cc1 | - | - | - | - | . | .
COc1ccccc1/C=C/C(=O)N1CCN(S(=O)(=O)c2cc(C)ccc2C)CC1 | - | - | . | . | . | .
